Data published in the RNAGym collection of RNA variant scans (doi:10.1126/science.aae0568).
Variants at the floor of the assay were thinned out.

B1: tRNA (parent)
chain: GUUCCGUUGGCGUAAUGGUAACGCGUCUCCCUCCUAAGGAGAAGACUGCGGGUUCGAGUCCCGUACGGAACG

Variants of: B1
Assay: yeast fitness relative to wild type (ratio to wild type); higher = fitter; tRNA-Arg(CCU), competitive growth, 37 C, YPD
Method in brief: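 Variants of the tRNA-Arg(CCU) gene, chemically synthesised with a 3% per-site mutation rate at 69 sites, were placed at the native genomic locus in Saccharomyces cerevisiae. The pooled strains were competed in YPD at 37°C for 24 hours in six parallel replicates. Gene amplicons from the start population and from each end population were read by 100-nucleotide paired-end sequencing. Darwinian fitness relative to wild type came from changes in genotype frequencies; genotypes needed ≥ 100 starting reads, and estimates < 0.5 were set to 0.5.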

Variant	yeast fitness
G6A A14U G23A C29G C46A C55G G68A A70C	≤ 0.5
G6A A14U G23U	≤ 0.5
G6A A14U G48A	0.547
G6A A15C	0.601
G6A A15C A20U C29U	≤ 0.5
G6A A15C A20U C61G	0.565
G6A A15C A20U G68A	≤ 0.5
G6A A15C A36C A42U C55G C61U	≤ 0.5
G6A A15C C22G C33U U59G C62G	0.634
G6A A15C C27A A37G A43G	≤ 0.5
G6A A15C C27G G44C C49A U64A	0.538
G6A A15C C29A C66U	≤ 0.5
G6A A15C C29U	≤ 0.5
G6A A15C C33G A36C	≤ 0.5
G6A A15C C33U G39C C62G G68C	≤ 0.5
G6A A15C C60A C62U	≤ 0.5
G6A A15C G23U	≤ 0.5
G6A A15C G51A A57U G68A	≤ 0.5
G6A A15G	0.712
G6A A15G C22A G25A C33U G52C G56C	≤ 0.5
G6A A15G C29A	≤ 0.5

Variant	yeast fitness
G6A A15G C29U	0.607
G6A A15G C30A A57G	≤ 0.5
G6A A15G C30A G67A	≤ 0.5
G6A A15G C30U A69U	≤ 0.5
G6A A15G C46A	0.557
G6A A15G C46A A69U	≤ 0.5
G6A A15G U19C C22A	≤ 0.5
G6A A15G U26A C30G C46U	0.661
G6A A15G U54C	≤ 0.5
G6A A15U	0.628
G6A A15U A20G	≤ 0.5
G6A A15U A20U G38C	≤ 0.5
G6A A15U C27A A65C A69C	≤ 0.5
G6A A15U G23A C33A U54A	≤ 0.5
G6A A20C	0.714
G6A A20C A45U C46U A57C	0.501
G6A A20C A65G	0.672
G6A A20C A65U	0.699
G6A A20C A70G	0.718
G6A A20C C27U	0.663
G6A A20C C49G G50C	≤ 0.5

Variant	yeast fitness
G6A A20C C55A	0.583
G6A A20C C55A G68A	≤ 0.5
G6A A20C C55U	0.568
G6A A20C C61A	≤ 0.5
G6A A20C C61U	0.663
G6A A20C C66U	0.889
G6A A20G A36G C49G C61A	≤ 0.5
G6A A20G A36G C49G C62A C66U	≤ 0.5
G6A A20G A37G G50A	≤ 0.5
G6A A20G C24U A40G A43G	≤ 0.5
G6A A20G C29A A70U	≤ 0.5
G6A A20G C30U C55U	≤ 0.5
G6A A20G C31G C46U	0.58
G6A A20G C46U	0.723
G6A A20U	0.851
G6A A20U A21G C61U	≤ 0.5
G6A A20U A42G	≤ 0.5
G6A A20U C27A	≤ 0.5
G6A A20U C27U A57U	≤ 0.5
G6A A20U C29G C49G G63C	≤ 0.5
G6A A20U C49U	0.542

Variant	yeast fitness
G6A A20U C61U G67A G68U	≤ 0.5
G6A A20U C62G C66G	≤ 0.5
G6A A20U U26G C62U	≤ 0.5
G6A A20U U53A G58A	0.538
G6A A21C	0.84
G6A A21C A43U	0.528
G6A A21C C33G A45C G50C	0.515
G6A A21C C34U C49U C55G C62U	≤ 0.5
G6A A21C C62U	≤ 0.5
G6A A21C U28A	≤ 0.5
G6A A21C U47A A70G	≤ 0.5
G6A A21C U47A G58A A65C	≤ 0.5
G6A A21G A37C A57C	≤ 0.5
G6A A21G A43U A70G	≤ 0.5
G6A A21G C46A U54C	≤ 0.5
G6A A21G C55U G56A	≤ 0.5
G6A A21G G58C U59C	0.661
G6A A21G U32C U59G C66U A70C	≤ 0.5
G6A A21G U35C A70C	≤ 0.5
G6A A21U	0.659
